Results from different studies.
Compare with care: the assays were run in different laboratories.
AKT2: RAC-beta serine/threonine-protein kinase (AKT2, Homo sapiens, UniProt P31751)
BTK: Tyrosine-protein kinase BTK (BTK, Homo sapiens, UniProt Q06187)

With NC/C(=C\F)COc1cccc(Cn2c(=S)[nH]c(=O)c3[nH]cnc32)c1 the inhibition was under 50% (D(4) dopamine receptor (DRD4, Homo sapiens, UniProt P21917, del265-296); ligand displacement, radioligand; 10 µM).
For Cc1cc(-c2ccnc3[nH]cc(F)c23)cc(F)c1[C@@]1(O)[C@H](C)CN(C2CCS(=O)(=O)CC2)C[C@@H]1C, the remaining activity was 103% (AKT2; enzyme activity, inhibitor; 0.1 µM).
Cc1cc(O)c(-c2ccc([C@@H](C)CN(C)C)cc2)c2c1[nH]c(=O)c1sccc12 has an inhibition of -15.2% ([Pyruvate dehydrogenase (acetyl-transferring)] kinase isozyme 1, mitochondrial (PDK1, Homo sapiens, UniProt Q15118); enzyme activity, inhibitor; 0.1 µM, lysate).
With CCCCC(=O)Nc1ccc(-c2ccc3ncn(CCC)c(=O)c3c2)cn1 the remaining binding was 99% (Mast/stem cell growth factor receptor Kit (KIT, Homo sapiens, UniProt P10721, V559D); binding, competition with immobilised ligand; 0.5 µM).
With [2H]c1cc(C)c(NC(=O)c2cnc(Nc3cc(N4CCCCC4)nc(C)n3)s2)c(Cl)c1 the inhibition was 90% (BTK; enzyme activity, inhibitor, mobility shift; 1 nM).
The remaining activity of Cc1cc(-c2ccnc3[nH]cc(F)c23)cc(F)c1[C@@]1(O)[C@H](C)CN(C(=O)CN)C[C@@H]1C is reported as 113% (AKT2; enzyme activity, inhibitor; 0.1 µM).
The inhibition of [2H]c1cc(C)c(NC(=O)c2cnc(Nc3cc(N4CC[C@@H](N)C4)nc(C)n3)s2)c(Cl)c1 is reported as 52% (BTK; enzyme activity, inhibitor, mobility shift; 1 nM).
For N#Cc1ccc(NC(=O)Nc2ccccc2)cc1, the remaining binding was 89% (Mast/stem cell growth factor receptor Kit (KIT, Homo sapiens, UniProt P10721, D816V); cell-free assay, competition with immobilised ligand; 25 µM).
With Cc1nc(Nc2ncc(C(=O)Nc3c(C)cccc3Cl)s2)cc(N2CCCCC2)n1 the inhibition was 56% (BTK; enzyme activity, inhibitor, mobility shift; 1 nM).
C[C@H](NC(=O)C(=O)Nc1ccccc1C(C)(C)C)C(=O)N[C@@H](CC(=O)O)C(=O)COc1c(F)c(F)cc(F)c1F gave a kinact/KI of 448000 M⁻¹ s⁻¹ (Caspase-4 (Casp4, Mus musculus, UniProt P70343); enzyme activity, inhibitor).
With Cc1nc(Nc2ncc(C(=O)Nc3c(C)cccc3Cl)s2)cc(N2CC[C@H](O)C2)n1 the inhibition was 72% (BTK; enzyme activity, inhibitor, mobility shift; 1 nM).
COc1ccc2oc(-c3ccc4nc(N)oc4c3)c/c(=N\c3ccccc3NC(=O)CCN)c2c1 gave a remaining binding of 106% (Casein kinase II subunit alpha (CSNK2A1, Homo sapiens, UniProt P68400); binding; 1 µM).
For C#Cc1cc(-c2cc(Nc3nc(N[C@@H](C)c4ccc(F)cn4)ncc3Cl)n[nH]2)ccc1C=O, the inhibition was 3.1% (Mitogen-activated protein kinase kinase kinase 19 (MAP3K19, Homo sapiens, UniProt Q56UN5); enzyme activity, inhibitor; 0.2 µM).
C1=C/COCc2cc(ccc2OCCN2CCCC2)Nc2nccc(n2)-c2cccc(c2)COC/1 gave a remaining binding of 95% (Serine/threonine-protein kinase Nek11 (NEK11, Homo sapiens, UniProt Q8NG66); binding; 0.1 µM).
The inhibition of CN(C)CCOC(=O)COc1ccc(Cl)cc1 is reported as -12.4% (D(4) dopamine receptor (DRD4, Homo sapiens, UniProt P21917); ligand displacement, radioligand; 1 µM, cell membranes).
